Source: ChEMBL document CHEMBL1139744, “Rapid synthesis of 4-benzylidene and 4-[bis-(4-methoxyphenyl)-methylene-2-substituted phenyl-benzopyrans as potential selective estrogen receptor modulators (SERMs) using McMurry coupling reaction” (Bioorg Med Chem Lett, 2006)
Activity calls are given as the source filed them. The rule behind the calls is not given here.

How the values were obtained:
Rattus norvegicus [1] = experiment: Antagonist activity at ER receptor assessed as inhibition of 17-alpha-ethynylestradiol-induced increase in uterine weight of Sprague-Dawley rat at 10 mg/kg/day, po; type: functional; conditions: for inhibition in vivo at 10 mg/kg/day: Rattus norvegicus, Sprague-Dawley
Summary of the method: (§1)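 Oral dosing was given alongside 17α-ethynylestradiol (0.02 mg/kg) in rats, with vehicle and EE-alone groups. Fresh uterine weight was expressed as percent of the EE-alone group. Values are means ± SEM of at least six animals per group. Significance was tested against the corresponding EE-alone group (P<0.05, P<0.01).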

Rattus norvegicus [2] = experiment: Agonist activity at ER receptor assessed as increase in uterine weight of Sprague-Dawley rat at 10 mg/kg/day, po; type: functional
Summary of the method: (§2)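 Immature female rats were dosed orally once daily on days 28–30 of age, with a vehicle-only control group. At autopsy on day 31, 24 h after the last dose, a vaginal smear was taken and the uterus was excised, blotted and weighed fresh. Agonism was judged by uterine weight gain, vaginal opening and cornification versus vehicle. Values are means ± SEM, n≥6 per group.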

Rattus norvegicus [3] = experiment: Agonist activity at ER receptor assessed as increase in uterine weight of Sprague-Dawley rat at 10 mg/kg/day, po relative to control; type: functional; summary of the method: as §2
MCF7 [4] = experiment: Antiproliferative activity against MCF7 cells […] after 48 hrs; type: functional; conditions: Homo sapiens; for IC50: MCF7, 48 h
Summary of the method: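 MCF-7 cells were trypsinized (0.05% trypsin–EDTA), plated at 10⁴ cells/well in MEM at pH 7.4, and left to attach for 24 h at 37 °C under CO₂. Compounds in ethanol/DMSO were added and incubated 48 h. Cells were fixed with cold 10% TCA for 1 h at 4 °C, stained with 0.4% SRB in 1% acetic acid for 30 min, and the stain was extracted with Tris base at pH 10.5. OD was read at 560 nm.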

Rattus norvegicus [5] = experiment: Antagonist activity at ER receptor assessed as inhibition of increase in uterine weight of Sprague-Dawley rat at 10 mg/kg/day, po relative to 17-alpha-ethynylestradiol; type: functional; design: scale not given: the % may be the effect or the level left; summary of the method: as §1
[6] = biological target: T1, Estrogen receptor (Rattus norvegicus) (UniProt P06211); experiment: Displacement of [3H]estradiol from ER in rat uterus […] relative to estradiol
T1 sequence (whole entry): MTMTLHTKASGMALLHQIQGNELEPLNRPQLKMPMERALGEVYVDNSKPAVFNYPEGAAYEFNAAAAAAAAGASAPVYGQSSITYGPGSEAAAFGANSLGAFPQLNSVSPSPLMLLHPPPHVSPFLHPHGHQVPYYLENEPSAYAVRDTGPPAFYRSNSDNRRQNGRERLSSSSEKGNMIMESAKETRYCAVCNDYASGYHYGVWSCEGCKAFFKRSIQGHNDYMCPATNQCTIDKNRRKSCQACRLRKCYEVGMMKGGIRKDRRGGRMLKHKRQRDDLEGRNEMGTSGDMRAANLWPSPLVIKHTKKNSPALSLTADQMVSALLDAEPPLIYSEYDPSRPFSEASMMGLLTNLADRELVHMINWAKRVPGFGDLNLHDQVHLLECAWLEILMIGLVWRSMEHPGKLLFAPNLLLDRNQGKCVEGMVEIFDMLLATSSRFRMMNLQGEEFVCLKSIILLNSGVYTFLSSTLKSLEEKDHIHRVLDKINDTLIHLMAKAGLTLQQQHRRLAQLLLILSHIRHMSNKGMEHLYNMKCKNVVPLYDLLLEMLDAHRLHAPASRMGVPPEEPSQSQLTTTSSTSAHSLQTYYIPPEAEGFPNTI

MCF7 [7] = experiment: Antiproliferative activity against MCF7 cells at 3 mg/kg/day after 48 hrs; conditions: Homo sapiens, MCF7, 48 h
Rattus norvegicus [8] = experiment: Antagonist activity at ER receptor assessed as inhibition of 17-alpha-ethynylestradiol-induced increase in uterine weight of Sprague-Dawley rat at 3 mg/kg/day, po; type: functional; summary of the method: as §1
Rattus norvegicus [9] = experiment: Agonist activity at ER receptor assessed as increase in uterine weight of Sprague-Dawley rat at 3 mg/kg/day, po; type: functional; summary of the method: as §2
Rattus norvegicus [10] = experiment: Agonist activity at ER receptor assessed as increase in uterine weight of Sprague-Dawley rat at 3 mg/kg/day, po relative to control; type: functional; summary of the method: as §2
Rattus norvegicus [11] = experiment: Antagonist activity at ER receptor assessed as inhibition of increase in uterine weight of Sprague-Dawley rat at 3 mg/kg/day, po relative to 17-alpha-ethynylestradiol; type: functional; design: scale not given: the % may be the effect or the level left; summary of the method: as §1
Rattus norvegicus [12] = experiment: Antagonist activity at ER receptor assessed as increase in uterine weight in Sprague-Dawley rat at 0.02 mg/kg/day, po; type: functional
Rattus norvegicus [13] = experiment: Agonist activity at ER receptor assessed as increase in uterine weight in Sprague-Dawley rat at 0.02 mg/kg/day, po; type: functional; summary of the method: as §2
Rattus norvegicus [14] = experiment: Agonist activity at ER receptor assessed as increase in uterine weight of Sprague-Dawley rat at 0.02 mg/kg/day, po relative to control; type: functional; summary of the method: as §2
Rattus norvegicus [15] = experiment: Activity at ER receptor assessed as additive effect on 17-alpha-ethynylestradiol-induced increase in uterine weight of Sprague-Dawley rat at 10 mg/kg/day, po; type: functional; summary of the method: as §1

Row | Structure (SMILES) | Activity (Rattus norvegicus [1]) [mg] | inhibition in vivo at 10 mg/kg/day (Rattus norvegicus [1]) [%] | Activity (Rattus norvegicus [2]) [mg] | Activity (Rattus norvegicus [3]) [%] | Activity (MCF7 [4]) | RBA [6] [%] | IC50 (MCF7 [4]) [µM] | further results
1 | COc1ccc2c(c1)OC(c1ccc(O)cc1)C/C2=C\c1ccc(OCc2ccccc2)cc1 (centres undefined) | 46.33 | 29 | 38.3 | 153 | inactive | 0.02 |  | Activity (Rattus norvegicus [5]): 29%
2 | COc1ccc(C(=C2CC(c3ccc(O)cc3)Oc3cc(OC)ccc32)c2ccc(OC)cc2)cc1 (centres undefined) | 70.33 | 17 | 26 | 86 | inactive | 0.097 |  | 
3 | CC/C(=C(\c1ccccc1)c1ccc(OCCN(C)C)cc1)c1ccccc1 [TAMOXIFEN] |  |  |  |  |  |  |  | IC50 (MCF7 [7]): 5.09 µM; Activity (Rattus norvegicus [8]): 52.3 mg; inhibition in vivo at 3 mg/kg/day (Rattus norvegicus [8]; Rattus norvegicus, Sprague-Dawley): 49%; Activity (Rattus norvegicus [9]): 46.32 mg; Activity (Rattus norvegicus [10]): 155%; Activity (Rattus norvegicus [11]): 49%
4 | COc1ccc(/C=C2\CC(c3ccc(OCCN(C)C)cc3)Oc3cc(OC)ccc32)cc1 (centres undefined) | 85.4 | 21 | 46.3 | 189 |  | 0.006 | 2 | 
5 | COc1ccc(C(=C2CC(c3ccc(OCCN4CCCCC4)cc3)Oc3cc(OC)ccc32)c2ccc(OC)cc2)cc1 (centres undefined) | 81.7 | 26 | 52.5 | 168 |  | < 0.001 | 6.68 | 
6 | COc1ccc(C(=C2CC(c3ccc(OCCN(C)C)cc3)Oc3cc(OC)ccc32)c2ccc(OC)cc2)cc1 (centres undefined) |  |  |  |  | inactive | < 0.001 |  | 
7 | COc1ccc(/C=C2\CC(c3ccc(OCCN4CCCCC4)cc3)Oc3cc(OC)ccc32)cc1 (centres undefined) | 104.4 | 4 | 24.63 | 54 |  | 0.095 | 4.39 | 
8 | C#C[C@]1(O)CC[C@H]2[C@@H]3CCc4cc(O)ccc4[C@H]3CC[C@@]21C [ETHINYL ESTRADIOL] |  |  |  |  |  |  |  | Activity (Rattus norvegicus [12]): 66.35 mg; Activity (Rattus norvegicus [13]): 66.35 mg; Activity (Rattus norvegicus [14]): 464%
9 | COc1ccc(/C=C2\CC(c3ccc(O)cc3)Oc3cc(OC)ccc32)cc1 (centres undefined) | 88.33 |  | 17.33 | 24 |  | 0.013 | 8.77 | Activity (Rattus norvegicus [15]): 88.33 mg
10 | COc1ccc(/C=C2\CC(c3ccc(OCCN4CCCC4)cc3)Oc3cc(OC)ccc32)cc1 (centres undefined) | 92.3 | 15 | 39.57 | 147 |  | 0.095 | 7.39 | 
